Measurements from paper PMC4474499 (Science Advances, 2015).
Entries after “also recorded” stand apart in the source; their conditions may differ. One block for each molecule: values may come before it. Non-standard residues stand in square brackets, D forms with d. No end group written: not given here. Pam3Cys = Cys carrying the Pam3 acyl chains of Pam3CSK4

B1: human TLR1 protein, purified extracellular domain (receptor, UniProt Q15399 25-580, looked up)
chain: SEFLVDRSKNGLIHVPKDLSQKTTILNISQNYISELWTSDILSLSKLRILIISHNRIQYLDISVFKFNQELEYLDLSHNKLVKISCHPTVNLKHLDLSFNAFDALPICKEFGNMSQLKFLGLSTTHLEKSSVLPIAHLNISKVLLVLGETYGEKEDPEGLQDFNTESLHIVFPTNKEFHFILDVSVKTVANLELSNIKCVLEDNKCSYFLSILAKLQTNPKLSNLTLNNIETTWNSFIRILQLVWHTTVWYFSISNVKLQGQLDFRDFDYSGTSLKALSIHQVVSDVFGFPQSYIYEIFSNMNIKNFTVSGTRMVHMLCPSKISPFLHLDFSNNLLTDTVFENCGHLTELETLILQMNQLKELSKIAEMTTQMKSLQQLDISQNSVSYDEKKGDCSWTKSLLSLNMSSNILTDTIFRCLPPRIKVLDLHSNKIKSIPKQVVKLEALQELNVAFNSLTDLPGCGSFSSLSVLIIDHNSVSHPSADFFQSCQKMRSIKAGDNPFQCTCELGEFVKNIDQVSSEVLEGWPDSYKCDYPESYRGTLLKDFHMSELSCNIT

Columns and labels:
human TLR2 = human TLR2 (Homo sapiens, UniProt O60603+Q15399); experiment: SEAP reporter gene detection assay in HEK-Blue hTLR2 cells; type: cell-based
Summary of the method: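 HEK-Blue hTLR2 cells (SEAP reporter), 4 × 10^4/well, grown 24 h. Then 24 h in Opti-MEM/0.5% FBS with compounds at 0–50 μM or 0–100 μM. Pam3CSK4 (0–66 nM) used as reference agonist. Supernatant heat-treated 30 min at 65°C, cooled, mixed with SEAP buffer and CSPD substrate; luminescence read after 20 min.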

TLR1/2 complex = TLR1/2 complex (Homo sapiens, UniProt O60603+Q15399); experiment: Fluorescence anisotropy competition with Rho-Pam3; type: binding; details: up to 10 μM
Summary of the method: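 Equal amounts of TLR1 and TLR2 (4 μl each of 10 μM stocks) added to Rho-Pam3CSK4 in PBS pH 7.4 and held 30 min. Serial test-compound concentrations then incubated with the complex 30 min at RT. Fluorescence anisotropy read at 25°C (ex 549/em 566 nm). An analog served as negative control; IC50 derived from the titration.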

NF-κB [1] = experiment: U937 NF-κB–GFP reporter assay; type: cell-based, human; details: 20 μM (GA even up to 100 μM), U937 cells
Raw 264.7 cells [2] = experiment: In vitro NO activation assay for Raw 264.7 cells; type: cell-based, mouse; details: Raw 264.7 macrophage cells, 1 µM CU-T12-9
Summary of the method: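 RAW 264.7 cells, 80,000/well, grown 24 h. Non-adherent cells removed; medium changed to unsupplemented RPMI 1640. Treated 24 h with test compound, or 66 nM (100 ng/ml) Pam3CSK4 as control. Supernatant reacted 15 min in the dark with 2,3-diaminonaphthalene in HCl, quenched with NaOH. Fluorescence read at ex 365/em 450 nm; nitrite calculated from a standard curve.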

NF-κB [3] = experiment: Triptolide inhibition of CU-T12-9–induced SEAP signaling in HEK-Blue hTLR2 cells; type: cell-based, human
hTLR1 and hTLR2 = hTLR1 and hTLR2 (Homo sapiens, UniProt O60603+Q15399); experiment: SEC-LS assay of TLR1/2 heterodimer formation; type: biochemical; details: CU-T12-9 0 to 40 μM or Pam3CSK4 260 nM (400 ng/ml)
Summary of the method: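 Human TLR2 in PBS pH 7.4 preincubated 2 h at RT with test compound or Pam3CSK4. Equimolar hTLR1 then added (final about 10 μM each) for 2 h at 37°C. Both proteins were baculovirus/insect-cell products. Samples filtered (0.1 μm) and run on size-exclusion column in PBS at 1 ml/min. Detection by in-line multi-angle light scattering, refractive index and UV.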

Raw 264.7 cells [4] = experiment: Quantitative RT-PCR of mRNA levels in Raw 264.7 macrophage cells; type: cell-based, mouse
Summary of the method: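 RAW 264.7 cells, 1 × 10^6/well, grown 24 h, then given fresh RPMI 1640. Exposed to test compound, or 33 nM (50 ng/ml) Pam3CSK4, for 0, 2, 8 or 24 h. Cells washed in cold PBS and frozen. Total RNA extracted (RNeasy) for qRT-PCR. Fold change calculated by ΔΔCt versus DMSO-treated cells, means ± SD.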

SEC-MALS = biological target: the molecule itself; experiment: SEC-MALS
[5] = biological target: TLR1/TLR2 complex (equimolar mixture of purified hTLR1 and hTLR2) (human, UniProt Q15399 25-580; O60603 21-588); experiment: fluorescence polarisation
[6] = biological target: B1; experiment: fluorescence polarisation
[7] = biological target: human TLR2 protein, purified extracellular domain (human, UniProt O60603 21-588); experiment: fluorescence polarisation
Sequence of human TLR2 protein, purified extracellular domain (O60603 21-588): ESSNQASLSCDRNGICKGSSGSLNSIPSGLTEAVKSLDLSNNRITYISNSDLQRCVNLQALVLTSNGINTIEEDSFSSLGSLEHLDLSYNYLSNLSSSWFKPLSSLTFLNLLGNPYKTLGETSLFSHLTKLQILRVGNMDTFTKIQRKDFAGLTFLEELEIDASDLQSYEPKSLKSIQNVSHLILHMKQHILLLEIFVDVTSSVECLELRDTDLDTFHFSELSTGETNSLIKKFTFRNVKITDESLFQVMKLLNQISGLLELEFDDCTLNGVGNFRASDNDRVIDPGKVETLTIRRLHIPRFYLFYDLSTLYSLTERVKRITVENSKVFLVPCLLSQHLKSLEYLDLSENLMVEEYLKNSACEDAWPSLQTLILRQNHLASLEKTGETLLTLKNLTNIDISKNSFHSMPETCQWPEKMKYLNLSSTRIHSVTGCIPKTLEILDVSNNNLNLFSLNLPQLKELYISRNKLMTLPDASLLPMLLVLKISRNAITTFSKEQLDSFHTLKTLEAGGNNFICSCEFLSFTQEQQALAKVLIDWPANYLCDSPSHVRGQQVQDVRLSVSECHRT

Sequence of human TLR2 (O60603 21-784): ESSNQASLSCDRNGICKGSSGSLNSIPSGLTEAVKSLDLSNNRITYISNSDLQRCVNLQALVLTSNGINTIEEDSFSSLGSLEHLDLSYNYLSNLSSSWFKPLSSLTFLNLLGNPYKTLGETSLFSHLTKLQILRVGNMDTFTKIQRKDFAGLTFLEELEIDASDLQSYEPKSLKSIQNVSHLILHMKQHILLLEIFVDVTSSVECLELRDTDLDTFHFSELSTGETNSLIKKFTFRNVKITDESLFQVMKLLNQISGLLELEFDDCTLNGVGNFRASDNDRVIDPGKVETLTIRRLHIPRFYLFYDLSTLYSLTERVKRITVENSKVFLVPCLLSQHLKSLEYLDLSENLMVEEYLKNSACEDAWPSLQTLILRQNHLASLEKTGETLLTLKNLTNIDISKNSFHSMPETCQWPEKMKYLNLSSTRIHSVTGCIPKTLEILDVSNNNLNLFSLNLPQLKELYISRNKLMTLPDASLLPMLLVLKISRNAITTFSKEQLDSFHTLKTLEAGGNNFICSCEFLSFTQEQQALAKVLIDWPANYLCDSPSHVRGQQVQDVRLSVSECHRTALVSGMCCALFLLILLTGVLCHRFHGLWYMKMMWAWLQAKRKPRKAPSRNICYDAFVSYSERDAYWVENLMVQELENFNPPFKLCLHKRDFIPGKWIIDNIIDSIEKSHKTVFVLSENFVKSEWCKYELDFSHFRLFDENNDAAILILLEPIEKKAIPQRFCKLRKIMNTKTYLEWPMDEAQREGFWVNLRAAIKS
Sequence of human TLR2 (Q15399 25-786): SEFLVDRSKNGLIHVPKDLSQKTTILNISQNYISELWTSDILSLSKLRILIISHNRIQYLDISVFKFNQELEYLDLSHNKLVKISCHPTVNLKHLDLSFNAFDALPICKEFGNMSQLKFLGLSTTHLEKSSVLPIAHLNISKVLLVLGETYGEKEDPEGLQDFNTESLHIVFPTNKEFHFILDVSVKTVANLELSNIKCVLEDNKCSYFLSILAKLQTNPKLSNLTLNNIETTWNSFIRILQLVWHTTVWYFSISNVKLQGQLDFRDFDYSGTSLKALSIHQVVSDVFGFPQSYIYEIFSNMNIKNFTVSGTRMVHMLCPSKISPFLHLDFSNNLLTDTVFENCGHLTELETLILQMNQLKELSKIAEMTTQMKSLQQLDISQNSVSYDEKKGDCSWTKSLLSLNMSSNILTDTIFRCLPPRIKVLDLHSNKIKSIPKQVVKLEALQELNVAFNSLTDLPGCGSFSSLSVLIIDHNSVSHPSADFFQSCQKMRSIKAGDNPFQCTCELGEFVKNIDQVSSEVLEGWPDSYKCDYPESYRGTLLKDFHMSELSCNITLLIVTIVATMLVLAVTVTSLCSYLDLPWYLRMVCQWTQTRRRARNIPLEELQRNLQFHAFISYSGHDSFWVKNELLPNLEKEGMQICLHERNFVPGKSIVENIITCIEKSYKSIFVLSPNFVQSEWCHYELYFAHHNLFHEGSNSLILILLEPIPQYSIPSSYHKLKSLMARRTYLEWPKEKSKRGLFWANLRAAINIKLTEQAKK
Sequence of TLR1/2 complex (O60603 21-588 limits assumed, one chain of several): as the sequence (O60603 21-588) above
Sequence of TLR1/TLR2 complex (equimolar mixture of purified hTLR1 and hTLR2) (O60603 21-588, chain 2 of 2, one chain of several): as the sequence (O60603 21-588) above
Sequence of hTLR1 and hTLR2 (O60603 21-588 limits assumed, one chain of several): as the sequence (O60603 21-588) above

Molecule: CNc1ccc([N+](=O)[O-])cc1-n1cnc(-c2cccc([N+](=O)[O-])c2)c1 [Compound 10]
SEAP agonist activity (in words) (human TLR2; HEK-Blue hTLR2 cells, nitro group switched from R3 to R4): completely abolished activity

Molecule: CNc1ccc(C(=O)O)cc1-n1cnc(-c2ccc(C(F)(F)F)cc2)c1 [Compound T12-29]
inhibition of Rho-Pam3 binding to TLR1/TLR2 (TLR1/2 complex): no competitive binding; also recorded: negligible inhibition

Molecule: CNc1ccc([N+](=O)[O-])cc1-n1cnc(-c2ccc([N+](=O)[O-])cc2)c1 [GA, N-methyl-4-nitro-2-(4-(4-nitrophenyl)-1H-imidazol-1-yl)aniline, reference compound]
NF-κB activation (NF-κB [1]): much lower NF-κB activation

Molecule: CCOC(=O)C1=CCCC[C@H]1S(=O)(=O)Nc1ccc(F)cc1Cl [TAK-242, reference compound]
inhibition of CU-T12-9 induced NO activation (Raw 264.7 cells [2]): could not be influenced

Molecule: CC(C)[C@]12O[C@H]1[C@@H]1O[C@]13[C@]1(O[C@H]1C[C@H]1C4=C(CC[C@@]13C)C(=O)OC4)[C@@H]2O [Triptolide]
inhibition of CU-T12-9–induced SEAP signaling (NF-κB [3]): efficiently inhibit

Molecule: B1
stoichiometry N (SEC-MALS): 2

Now from value to molecule, other results behind:

increase in potency relative to GA (factor) (human TLR2; replacement of –NO2 at R3): 10
Molecule: CNc1ccc([N+](=O)[O-])cc1-n1cnc(-c2ccc(C#N)cc2)c1 [Compound 11]

SEAP activity at 100 μM (human TLR2; 100 μM, HEK-Blue hTLR2 cells): inactive
Molecule: CNc1ccc([N+](=O)[O-])cc1-n1cnc(-c2ccc(C(=O)O)cc2)c1 [Compound 19]

decrease in potency compared with CU-T12-9 (human TLR2; –CF3 at R1): four times
Molecule: CNc1ccc(C(F)(F)F)cc1-n1cnc(-c2ccc(C(F)(F)F)cc2)c1 [Compound 20]

TLR1/2 heterodimer formation (hTLR1 and hTLR2): promoted TLR1/2 heterodimerization
Molecule: Pam3CSK4 [reference compound]
time of highest TLR2 mRNA expression (Raw 264.7 cells [4]; 1 μM CU-T12-9 or 33 nM (50 ng/ml) Pam3CSK4, measured at 2, 8, 24 hours): 2 h
TNF mRNA expression (Raw 264.7 cells [4]; over time, maximal expression after 8 hours): increased
iNOS mRNA expression (Raw 264.7 cells [4]; over time, peaked at 24 hours): increased

Kd [5]: 35 ± 1.98 nM
Kd [6]: 41.6 ± 2.36 nM
Kd [7]: 125 ± 3.43 nM
B2: rhodamine-labeled Pam3CSK4 (peptide)
peptide: [Pam3Cys]SKKKK
modifications: also: rhodamine label, site not given here
